Measurements reported in the M2OR odorant receptor database.

What was measured:
Conditions in all cases: stereoisomer not certain
OR4F3 (Homo sapiens) = OR4F3 (Homo sapiens) (UniProt Q6IEY1)
Procedure, shortened: (§1)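 Each receptor–molecule pair is labelled responsive or non-responsive (inactive) according to whether the original authors judged the measured signal statistically different from baseline. The data were taken from the main text and supplementary material of published papers and checked for typos and inconsistencies. Assay methods differed by source, with transient luciferase assays in mammalian cell lines being common.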

OR4F4 (Homo sapiens) = OR4F4 (Homo sapiens) (UniProt Q96R69)
Procedure, shortened: as §1

OR4F5 (Homo sapiens) = OR4F5 (Homo sapiens) (UniProt Q8NH21)
Procedure, shortened: as §1

OR4F5 T141A Q293R = test system: OR4F5 T141A Q293R
Procedure, shortened: as §1

OR4F6 (Homo sapiens) = OR4F6 (Homo sapiens) (UniProt Q8NGB9)
Procedure, shortened: as §1

OR4K1 (Homo sapiens) = OR4K1 (Homo sapiens) (UniProt Q8NGD4)
Procedure, shortened: as §1

OR4K1 R304H = test system: OR4K1 R304H
Procedure, shortened: as §1

OR4K13 (Homo sapiens) = OR4K13 (Homo sapiens) (UniProt Q8NH42)
Procedure, shortened: as §1

OR4K14 (Homo sapiens) = OR4K14 (Homo sapiens) (UniProt Q8NGD5)
Procedure, shortened: as §1

OR4K15 (Homo sapiens) = OR4K15 (Homo sapiens) (UniProt Q8NH41)
Procedure, shortened: as §1

Measured: odorant receptor agonist call;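 also: active if original authors judged signal statistically different from baseline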

Chain of OR4F3 (Homo sapiens) (Q6IEY1 whole entry): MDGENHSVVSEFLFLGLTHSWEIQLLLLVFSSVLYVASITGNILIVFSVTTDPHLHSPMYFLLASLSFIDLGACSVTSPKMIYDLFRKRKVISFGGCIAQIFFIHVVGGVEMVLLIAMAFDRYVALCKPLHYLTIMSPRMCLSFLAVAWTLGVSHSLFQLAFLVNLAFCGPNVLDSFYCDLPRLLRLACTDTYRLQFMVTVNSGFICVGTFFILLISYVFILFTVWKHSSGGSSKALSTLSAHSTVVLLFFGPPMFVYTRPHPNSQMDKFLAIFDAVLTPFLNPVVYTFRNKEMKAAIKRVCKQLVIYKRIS
Chain of OR4F5 (Homo sapiens) (Q8NH21 whole entry): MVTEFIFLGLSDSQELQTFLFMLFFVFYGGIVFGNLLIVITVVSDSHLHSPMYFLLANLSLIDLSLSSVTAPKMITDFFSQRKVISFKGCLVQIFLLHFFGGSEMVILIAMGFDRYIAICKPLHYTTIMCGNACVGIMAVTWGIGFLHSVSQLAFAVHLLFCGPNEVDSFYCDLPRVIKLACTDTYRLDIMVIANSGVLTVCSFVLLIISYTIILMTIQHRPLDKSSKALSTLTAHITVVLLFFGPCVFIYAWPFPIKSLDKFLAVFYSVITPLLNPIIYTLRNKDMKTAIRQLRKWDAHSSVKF
Chain of OR4K14 (Homo sapiens) (Q8NGD5 whole entry): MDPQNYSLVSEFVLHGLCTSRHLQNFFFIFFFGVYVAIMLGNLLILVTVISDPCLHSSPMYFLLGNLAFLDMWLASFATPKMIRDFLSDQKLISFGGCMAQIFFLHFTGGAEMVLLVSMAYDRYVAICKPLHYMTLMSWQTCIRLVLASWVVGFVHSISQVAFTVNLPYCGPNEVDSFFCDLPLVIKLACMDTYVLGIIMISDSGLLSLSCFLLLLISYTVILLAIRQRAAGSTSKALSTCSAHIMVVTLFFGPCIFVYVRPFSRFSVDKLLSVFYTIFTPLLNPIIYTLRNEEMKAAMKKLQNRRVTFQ
Chain of OR4K13 (Homo sapiens) (Q8NH42 whole entry): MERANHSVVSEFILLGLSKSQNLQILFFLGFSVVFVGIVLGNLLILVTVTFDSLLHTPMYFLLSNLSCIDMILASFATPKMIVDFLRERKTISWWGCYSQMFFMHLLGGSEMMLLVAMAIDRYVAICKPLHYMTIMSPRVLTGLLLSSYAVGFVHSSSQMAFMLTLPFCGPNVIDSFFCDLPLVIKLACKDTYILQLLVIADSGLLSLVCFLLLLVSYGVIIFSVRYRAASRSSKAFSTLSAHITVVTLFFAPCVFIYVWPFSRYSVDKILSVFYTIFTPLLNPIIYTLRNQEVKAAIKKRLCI
Chain of OR4F4 (Homo sapiens) (Q96R69 whole entry): as the sequence (Q8NH21 whole entry) above, with T141A, L160P, R221C, Q293R counted along it
Chain of OR4K1 (Homo sapiens) (Q8NGD4 whole entry): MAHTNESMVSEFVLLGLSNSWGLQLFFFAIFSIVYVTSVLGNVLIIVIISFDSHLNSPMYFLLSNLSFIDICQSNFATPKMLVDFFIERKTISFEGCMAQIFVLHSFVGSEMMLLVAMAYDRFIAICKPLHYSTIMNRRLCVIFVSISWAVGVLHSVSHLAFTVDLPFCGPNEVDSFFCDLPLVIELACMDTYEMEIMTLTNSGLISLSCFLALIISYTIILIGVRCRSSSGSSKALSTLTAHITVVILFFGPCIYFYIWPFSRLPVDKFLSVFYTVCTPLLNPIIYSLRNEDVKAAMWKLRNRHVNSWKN
Chain of OR4F6 (Homo sapiens) (Q8NGB9 whole entry): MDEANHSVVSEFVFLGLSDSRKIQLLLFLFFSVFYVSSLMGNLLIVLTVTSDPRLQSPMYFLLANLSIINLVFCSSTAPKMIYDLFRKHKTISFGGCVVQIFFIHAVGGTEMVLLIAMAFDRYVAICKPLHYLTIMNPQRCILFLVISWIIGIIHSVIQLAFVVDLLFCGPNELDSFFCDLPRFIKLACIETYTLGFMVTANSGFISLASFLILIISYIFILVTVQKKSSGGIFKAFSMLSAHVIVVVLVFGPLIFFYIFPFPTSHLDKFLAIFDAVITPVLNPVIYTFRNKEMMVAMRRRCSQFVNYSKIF
Chain of OR4K1 R304H (as listed by the source, stated change not applied): as the sequence (Q8NGD4 whole entry) above, with R304H counted along it
Chain of OR4K15 (Homo sapiens) (Q8NH41 whole entry): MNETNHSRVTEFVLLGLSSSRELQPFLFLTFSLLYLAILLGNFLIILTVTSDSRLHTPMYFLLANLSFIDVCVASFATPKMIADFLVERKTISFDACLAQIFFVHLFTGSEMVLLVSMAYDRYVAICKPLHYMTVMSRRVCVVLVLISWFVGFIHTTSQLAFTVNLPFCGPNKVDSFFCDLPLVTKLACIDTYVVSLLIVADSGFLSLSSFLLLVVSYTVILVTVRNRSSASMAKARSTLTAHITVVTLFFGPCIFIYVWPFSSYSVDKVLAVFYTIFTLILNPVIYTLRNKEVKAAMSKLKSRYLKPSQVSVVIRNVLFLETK

C=CCOC(=O)Cc1ccccc1
not listed: OR4K15 (Homo sapiens)
inactive: all other assays above

Cc1c([N+](=O)[O-])c(C)c([N+](=O)[O-])c(C(C)(C)C)c1[N+](=O)[O-]
not listed: OR4F5 T141A Q293R | OR4K1 R304H
inactive: all other assays above
